From ChEMBL document CHEMBL4028872, “Structure-Activity Relationship, Pharmacological Characterization, and Molecular Modeling of Noncompetitive Inhibitors of the Betaine/γ-Aminobutyric Acid Transporter 1 (BGT1)” (J Med Chem, 2017) come the findings set out here.

Format in all cases: cell-based
The target of experiment [1] is T1, Sodium- and chloride-dependent GABA transporter 3 (Homo sapiens, UniProt P48066).
T1 sequence (P48066 whole entry): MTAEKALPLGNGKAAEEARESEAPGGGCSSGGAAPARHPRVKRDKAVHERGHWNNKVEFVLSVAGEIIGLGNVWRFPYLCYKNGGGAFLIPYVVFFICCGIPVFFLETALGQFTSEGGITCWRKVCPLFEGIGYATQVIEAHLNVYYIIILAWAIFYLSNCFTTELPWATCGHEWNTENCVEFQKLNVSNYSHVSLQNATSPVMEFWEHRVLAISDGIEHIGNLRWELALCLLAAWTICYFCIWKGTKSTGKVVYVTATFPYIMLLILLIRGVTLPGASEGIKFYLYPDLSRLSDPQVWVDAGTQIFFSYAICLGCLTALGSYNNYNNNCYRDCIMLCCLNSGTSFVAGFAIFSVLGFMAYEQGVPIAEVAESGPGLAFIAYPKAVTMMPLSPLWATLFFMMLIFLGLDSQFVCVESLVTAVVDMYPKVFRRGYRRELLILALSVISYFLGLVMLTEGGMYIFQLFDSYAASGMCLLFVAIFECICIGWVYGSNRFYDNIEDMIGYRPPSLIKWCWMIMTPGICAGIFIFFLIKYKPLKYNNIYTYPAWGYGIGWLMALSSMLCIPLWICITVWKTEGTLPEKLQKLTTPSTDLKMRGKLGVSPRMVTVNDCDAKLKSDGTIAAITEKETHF
Description: Inhibition of human GAT3 expresses in tsA201 cells assessed as reduction in [3H]GABA uptake after 3 mins by scintillation counting method. In a few lines: (§1)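 Wild-type human GAT transiently expressed in tsA201 cells via pcDNA5/FRT and PolyFect. Uptake of 30 nM [3H]GABA was run for 3 min at 37 °C in HBSS/20 mM HEPES with 1 mM CaCl2 and 1 mM MgCl2, pH 7.4, across a range of test concentrations. Ice-cold washes were followed by scintillation counting. IC50 was obtained by sigmoidal variable-slope fitting, reported as mean pIC50 ± S.E.M.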

Experiment [2] concerns the target T2, Sodium- and chloride-dependent GABA transporter 2 (Homo sapiens, UniProt Q9NSD5).
T2 sequence (Q9NSD5 whole entry): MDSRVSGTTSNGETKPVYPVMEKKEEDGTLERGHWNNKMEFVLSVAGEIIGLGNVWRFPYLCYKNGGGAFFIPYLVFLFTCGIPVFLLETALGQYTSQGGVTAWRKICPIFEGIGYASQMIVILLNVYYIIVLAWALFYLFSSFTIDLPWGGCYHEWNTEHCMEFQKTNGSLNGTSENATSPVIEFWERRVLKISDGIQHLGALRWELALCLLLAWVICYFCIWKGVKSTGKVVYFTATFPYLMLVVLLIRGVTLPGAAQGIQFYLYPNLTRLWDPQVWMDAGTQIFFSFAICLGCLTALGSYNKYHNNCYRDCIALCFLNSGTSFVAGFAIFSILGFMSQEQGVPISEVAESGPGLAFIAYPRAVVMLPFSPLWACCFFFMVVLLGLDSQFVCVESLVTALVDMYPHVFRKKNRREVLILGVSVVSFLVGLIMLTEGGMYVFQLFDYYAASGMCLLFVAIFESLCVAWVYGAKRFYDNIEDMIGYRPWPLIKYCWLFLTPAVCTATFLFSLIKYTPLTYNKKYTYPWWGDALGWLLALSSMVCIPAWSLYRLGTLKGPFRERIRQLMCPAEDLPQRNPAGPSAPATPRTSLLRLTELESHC
Description: Inhibition of human GAT2 expresses in tsA201 cells assessed as reduction in [3H]GABA uptake after 3 mins by scintillation counting method. The method, boiled down:
as §1

In experiment [3] the target is T3, Sodium- and chloride-dependent betaine transporter (Homo sapiens, UniProt P48065).
T3 sequence (P48065 whole entry): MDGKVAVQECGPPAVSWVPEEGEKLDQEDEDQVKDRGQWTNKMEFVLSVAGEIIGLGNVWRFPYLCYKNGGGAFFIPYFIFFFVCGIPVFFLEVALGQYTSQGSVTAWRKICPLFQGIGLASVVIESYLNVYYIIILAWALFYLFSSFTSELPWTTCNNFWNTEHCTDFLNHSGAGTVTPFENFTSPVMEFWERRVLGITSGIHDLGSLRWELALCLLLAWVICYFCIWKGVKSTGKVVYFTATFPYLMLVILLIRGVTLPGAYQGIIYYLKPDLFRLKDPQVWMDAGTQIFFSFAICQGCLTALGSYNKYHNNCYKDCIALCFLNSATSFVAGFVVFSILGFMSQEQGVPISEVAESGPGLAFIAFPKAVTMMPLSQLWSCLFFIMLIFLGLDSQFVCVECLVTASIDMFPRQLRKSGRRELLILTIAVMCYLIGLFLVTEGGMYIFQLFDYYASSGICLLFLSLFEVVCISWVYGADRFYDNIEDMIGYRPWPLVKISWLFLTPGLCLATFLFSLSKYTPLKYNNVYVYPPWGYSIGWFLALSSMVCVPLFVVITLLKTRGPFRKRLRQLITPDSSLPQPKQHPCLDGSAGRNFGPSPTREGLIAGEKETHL
Description: Inhibition of human BGT1 expresses in tsA201 cells assessed as reduction in [3H]GABA uptake after 3 mins by scintillation counting method. The method, boiled down: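 tsA201 cells transiently transfected with wild-type or mutant human BGT1 (PolyFect) were plated about 24 h before assay. Three ice-cold washes followed, then scintillation counting.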

For experiment [4], the target named is Sodium- and chloride-dependent GABA transporter 1 (Homo sapiens, UniProt P30531).
Sodium- and chloride-dependent GABA transporter 1, sequence (P30531 whole entry): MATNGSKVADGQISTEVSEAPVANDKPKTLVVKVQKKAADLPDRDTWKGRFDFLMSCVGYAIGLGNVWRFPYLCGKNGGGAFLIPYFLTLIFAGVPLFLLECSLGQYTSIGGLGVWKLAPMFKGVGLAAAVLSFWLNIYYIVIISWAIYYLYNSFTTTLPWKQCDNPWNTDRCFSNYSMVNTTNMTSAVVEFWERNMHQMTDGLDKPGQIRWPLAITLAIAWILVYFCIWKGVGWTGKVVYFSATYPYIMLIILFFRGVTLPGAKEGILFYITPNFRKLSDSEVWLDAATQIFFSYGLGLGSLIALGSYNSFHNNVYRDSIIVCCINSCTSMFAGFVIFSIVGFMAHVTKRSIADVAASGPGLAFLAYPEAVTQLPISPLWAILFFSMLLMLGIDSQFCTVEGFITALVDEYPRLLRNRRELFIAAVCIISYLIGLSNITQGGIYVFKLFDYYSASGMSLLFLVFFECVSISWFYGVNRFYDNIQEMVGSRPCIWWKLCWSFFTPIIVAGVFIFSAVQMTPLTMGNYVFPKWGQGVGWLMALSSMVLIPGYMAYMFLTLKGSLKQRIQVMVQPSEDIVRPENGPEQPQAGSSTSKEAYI

The structures appear in SMILES notation.

For the compound `O=C(NC1CCN(Cc2ccc(I)cc2)CC1)c1ccc(Cl)cc1Cl`, the IC50 in experiment [1] (read-out: IC50), in experiment [2] (read-out: IC50), in experiment [3] (read-out: IC50) and in experiment [4] (read-out: IC50) was more than 100 µM in each case.

Regarding `O=C(NC1CCN(Cc2ccncc2)CC1)c1ccc(Cl)cc1Cl`, the IC50 in experiment [1] (read-out: IC50), in experiment [2] (read-out: IC50), in experiment [3] (read-out: IC50) and in experiment [4] (read-out: IC50) was more than 1000 µM in each case.

On to `COC(=O)c1ccc(CN2CCC(NC(=O)c3ccc(Cl)cc3Cl)CC2)cc1`, for which the half-maximal inhibitory concentration (IC50) in experiment [1] (read-out: IC50), in experiment [2] (read-out: IC50), in experiment [3] (read-out: IC50) and in experiment [4] (read-out: IC50) was more than 100 µM in each case.

With `O=C(NC1CCN(Cc2ccccc2)CC1)c1ccc(F)cc1`, the IC50 (in general, the concentration that inhibits the measured activity by half) in experiment [1] (read-out: IC50) was more than 300 µM; in experiment [2] (read-out: IC50) it was more than 300 µM; in experiment [3] (read-out: IC50), 100 µM; in experiment [4] (read-out: IC50), more than 300 µM.

On to `CC(C)C(=O)NC1CCN(Cc2ccccc2)CC1`, for which the IC50 in experiment [1] (read-out: IC50), in experiment [2] (read-out: IC50), in experiment [3] (read-out: IC50) and in experiment [4] (read-out: IC50) was more than 1000 µM each time.

For the compound `O=C(NC1CCN(Cc2ccccc2)CC1)c1ccc2c(c1)OCO2`, the IC50 was more than 100 µM in experiment [1], 63 µM in experiment [2], 42 µM in experiment [3] and more than 100 µM in experiment [4].

Regarding `O=C(NC1CCNCC1)c1ccc(Cl)cc1Cl`, the half-inhibitory concentration (IC50) in experiment [1] (read-out: IC50), in experiment [2] (read-out: IC50), in experiment [3] (read-out: IC50) and in experiment [4] (read-out: IC50) was more than 1000 µM each time.

As for `N#Cc1ccc(CN2CCC(NC(=O)c3ccc(Cl)cc3Cl)CC2)cc1`, the concentration for half-maximal inhibition (IC50) in experiment [1] (read-out: IC50), in experiment [2] (read-out: IC50), in experiment [3] (read-out: IC50) and in experiment [4] (read-out: IC50) was more than 50 µM in each case.

As to `CN1CCC(NC(=O)c2ccc(Cl)cc2Cl)CC1`, the half-inhibitory concentration (IC50) in experiment [1] (read-out: IC50), in experiment [2] (read-out: IC50), in experiment [3] (read-out: IC50) and in experiment [4] (read-out: IC50) was more than 1000 µM each time.

Regarding `C#CCN1CCC(NC(=O)c2ccc(Cl)cc2Cl)CC1`, the IC50 in experiment [1] (read-out: IC50), in experiment [2] (read-out: IC50), in experiment [3] (read-out: IC50) and in experiment [4] (read-out: IC50) was more than 1000 µM in each case.

On to `O=C(O)CN1CCC(NC(=O)c2ccc(Cl)cc2Cl)CC1`, for which the concentration for half-maximal inhibition (IC50) in experiment [1] (read-out: IC50), in experiment [2] (read-out: IC50), in experiment [3] (read-out: IC50) and in experiment [4] (read-out: IC50) was more than 1000 µM in each case.

Take `O=C(NC1CCN(Cc2ccccc2)CC1)c1ccccc1`: the IC50 in experiment [1] (read-out: IC50) is more than 1000 µM; in experiment [2] (read-out: IC50), more than 1000 µM; in experiment [3] (read-out: IC50) it was 290 µM; in experiment [4] (read-out: IC50), more than 1000 µM.

Take `O=C(NC1CCN(Cc2ccc3ccccc3c2)CC1)c1ccc(Cl)cc1Cl`: the IC50 in experiment [1] (read-out: IC50), in experiment [2] (read-out: IC50), in experiment [3] (read-out: IC50) and in experiment [4] (read-out: IC50) was more than 50 µM throughout.

Take `O=C(NC1CCN(C/C=C/c2ccccc2)CC1)c1ccc(Cl)cc1Cl`: the IC50 in experiment [1] (read-out: IC50), in experiment [2] (read-out: IC50), in experiment [3] (read-out: IC50) and in experiment [4] (read-out: IC50) was more than 100 µM each time.

`CCOP(=O)(CCCN1CCC(NC(=O)c2ccc(Cl)cc2Cl)CC1)OCC`: the IC50 in experiment [1] (read-out: IC50), in experiment [2] (read-out: IC50), in experiment [3] (read-out: IC50) and in experiment [4] (read-out: IC50) was more than 1000 µM each time.

For `O=C(NC1CCN(Cc2ccc([N+](=O)[O-])cc2)CC1)c1ccc(Cl)cc1Cl`, the 50% inhibitory concentration (IC50) in experiment [1] (read-out: IC50), in experiment [2] (read-out: IC50), in experiment [3] (read-out: IC50) and in experiment [4] (read-out: IC50) was more than 100 µM throughout.

With `CC(C)(C)OC(=O)CN1CCC(NC(=O)c2ccc(Cl)cc2Cl)CC1`, the IC50 in experiment [1] (read-out: IC50), in experiment [2] (read-out: IC50), in experiment [3] (read-out: IC50) and in experiment [4] (read-out: IC50) was more than 1000 µM in each case.

For `O=C(NC1CCN(Cc2ccccc2[N+](=O)[O-])CC1)c1ccc(Cl)cc1Cl`, the concentration for half-maximal inhibition (IC50) in experiment [1] (read-out: IC50), in experiment [2] (read-out: IC50), in experiment [3] (read-out: IC50) and in experiment [4] (read-out: IC50) was more than 100 µM each time.

Consider `CCN1CCC(NC(=O)c2ccc(Cl)cc2Cl)CC1`, for which the IC50 in experiment [1] (read-out: IC50), in experiment [2] (read-out: IC50), in experiment [3] (read-out: IC50) and in experiment [4] (read-out: IC50) was more than 1000 µM in each case.

As for `O=C(NC1CCN(Cc2cccnc2)CC1)c1ccc(Cl)cc1Cl`, the IC50 in experiment [1] (read-out: IC50), in experiment [2] (read-out: IC50), in experiment [3] (read-out: IC50) and in experiment [4] (read-out: IC50) was more than 1000 µM throughout.

On to `O=C(NC1CCN(Cc2ccccc2)CC1)c1ccc2ccccc2c1`, for which the IC50 is more than 100 µM in experiment [1], 23 µM in experiment [2], 15 µM in experiment [3] and more than 100 µM in experiment [4].

Regarding `O=C(CN1CCC(NC(=O)c2ccc(Cl)cc2Cl)CC1)c1ccccc1`, the IC50 in experiment [1] (read-out: IC50), in experiment [2] (read-out: IC50), in experiment [3] (read-out: IC50) and in experiment [4] (read-out: IC50) was more than 100 µM each time.
